Experimental data from ChEMBL document CHEMBL1126740, “(S)- and (R)-8-(di-n-propylamino)-6,7,8,9-tetrahydro-3H-benz[e]indole-1-carbaldehyde: a new class of orally active 5-HT1A-receptor agonists” (J Med Chem, 1993).
Activity calls are given as the source filed them. The rule behind the calls is not given here.

How the values were obtained:
[1] = test system: Rattus norvegicus; test: In vivo evaluation for 5-HTP accumulation in the hemispheres in male rats (sc); format: functional
Method in brief: (§1)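 Male Sprague-Dawley rats were pretreated with reserpine 5 mg/kg sc 18 h before dosing. DOPA and 5-HTP in limbic system, striatum and hemispheres were measured by HPLC with electrochemical detection. Dose-response curves used 4–6 dose levels (n = 4) for each region; ED50 was estimated graphically. Partial responses are given as the maximal % reduction at the highest dose tested.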

[2] = Half life of compound at 1 uM/dg administered intravenously; format: ADME, organism-based; settings: in vivo, iv
Method in brief: (§2)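 Male Sprague-Dawley rats (300 g) carrying arterial catheters, used 24 h after surgery; animals dosed orally were starved 18 h beforehand. Blood was sampled at intervals up to 12 h after dosing. Drug levels were measured by HPLC with fluorescence detection (ex 285, em 365) or by GC/MS, calibrated against spiked blank blood. AUC was taken from concentration-time curves; n = 4–6.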

[3] = Time taken to reach the maximum concentration of compound at 1 uM/dg administered intravenously; format: ADME, organism-based; settings: in vivo, iv
Method in brief: (§3)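 Male Sprague-Dawley rats (300 g) with arterial catheters, used 24 h after surgery; rats dosed orally were starved 18 h. Drug was given po or iv. Blood (100–250 μL) was sampled at intervals up to 12 h and assayed by HPLC-fluorescence (ex 285, em 365) or GC/MS against spiked blank-blood standard curves. Cmax and tmax were taken from concentration–time curves; n = 4–6.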

[4] = test system: Rattus norvegicus; test: In vivo evaluation for DOPA accumulation in the hemispheres in male rats at highest test dose of 45 uM/Kg; inactive; format: functional, organism-based; method in brief: as §1
[5] = Maximum concentration of the drug at 1 umol/dg administered intravenously; format: ADME, organism-based; design: route intravenous; settings: in vivo, iv
Method in brief: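 Male Sprague-Dawley rats (300 g) with arterial catheters were dosed 24 h after surgery; orally dosed rats were starved 18 h beforehand. Blood was sampled at intervals up to 12 h and analysed by HPLC with fluorescence detection (ex 285, em 365) or by GC/MS. Cmax is in pmol/mL and tmax in min, mean ± SEM, n = 4–6.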

[6] = test system: Rattus norvegicus; test: Maximal reduction in percent (Partial response) of DOPA accumulation rat limbic system at highest test dose of 61 uM/Kg (po); format: functional
[7] = test system: Rattus norvegicus; test: In vivo evaluation for 5-HTP accumulation in the corpus striatum in male rats (po); format: functional; method in brief: as §1
[8] = test system: Rattus norvegicus; test: In vivo evaluation for 5-HTP accumulation in the corpus striatum in male rats.(sc); format: functional
Method in brief: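 Male Sprague-Dawley rats (200–300 g), reserpine-pretreated (5 mg/kg sc, 18 h before). Test drug was given sc in 4–6 doses (n = 4 per dose), with separate curves per brain area. 5-HTP in corpus striatum was measured by HPLC with electrochemical detection. ED50 was read from the dose–response curve.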

[9] = test system: Rattus norvegicus; test: Maximal reduction in percent (Partial response) of DOPA accumulation rat hemispheres at highest test dose of 61 uM/Kg (po); Inactive; format: functional, organism-based; method in brief: as §1
[10] = test system: Rattus norvegicus; test: In vivo evaluation for 5-HTP accumulation in the hemispheres in male rats (po); format: functional; method in brief: as §1
[11] = test system: Rattus norvegicus; test: Maximal reduction in percent (Partial response) of DOPA accumulation rat corpus striatum at highest test dose of 61 uM/Kg (po); format: functional; method in brief: as §1
[12] = test system: Rattus norvegicus; test: In vivo evaluation for 5-HTP accumulation in the limbic system in male rats (po); format: functional; method in brief: as §1
[13] = organism: Rattus norvegicus; test: Compound was tested for 5-HT behavioral response in reserpine pretreated rats; +5HT syndrome; format: functional, organism-based
Method in brief: (§4)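 Male Sprague-Dawley rats (200–300 g) were given reserpine 5 mg/kg sc 18 h before testing, then the test drug sc in the neck (n = 4). Motor activity was recorded by photocells for 30 min, with gross behaviour observed throughout. 5-HT syndrome: flat body posture, extended limbs, reciprocal forepaw treading. DA response: locomotion and stereotypies.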

[14] = biological target: D(2) dopamine receptor (Rattus norvegicus, UniProt P61169); test: Displacement of [3H]spiperone from dopamine receptor D2
Sequence of D(2) dopamine receptor (P61169 whole entry): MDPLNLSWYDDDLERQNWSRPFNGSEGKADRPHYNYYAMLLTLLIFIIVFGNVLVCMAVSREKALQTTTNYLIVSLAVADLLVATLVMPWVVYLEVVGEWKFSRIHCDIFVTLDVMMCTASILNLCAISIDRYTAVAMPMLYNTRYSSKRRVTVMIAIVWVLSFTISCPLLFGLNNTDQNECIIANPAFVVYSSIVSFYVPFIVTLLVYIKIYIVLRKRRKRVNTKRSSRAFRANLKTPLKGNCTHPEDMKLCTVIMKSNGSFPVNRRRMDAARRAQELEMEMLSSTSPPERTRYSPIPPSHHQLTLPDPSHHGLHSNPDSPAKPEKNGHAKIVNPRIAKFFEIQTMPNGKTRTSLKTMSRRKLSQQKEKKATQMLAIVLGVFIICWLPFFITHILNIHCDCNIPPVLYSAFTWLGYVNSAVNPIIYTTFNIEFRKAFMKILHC
Method in brief: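 Rat striatal membranes in 50 mM potassium phosphate buffer (3 mg original tissue) incubated with 0.5 nM [3H]spiperone for 10 min at 37 °C. Nonspecific binding was defined with 10 μM 6,7-ADTN. Ki was calculated by Cheng–Prusoff; triplicates, 3–7 experiments.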

[15] = Area under curve at 1 uM/dg administered intravenously; format: ADME; settings: iv; method in brief: as §2
[16] = Bioavailability in rat; format: ADME, organism-based; settings: in vivo
Method in brief: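 Blood was drawn at intervals up to 12 h and assayed by HPLC-fluorescence or GC/MS against spiked blank-blood standards. F is the ratio of oral to intravenous areas under the blood concentration-time curves; n = 4–6.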

[17] = Area under curve at 20 uM/dg administered perorally; format: ADME; settings: po; method in brief: as §2
[18] = test system: Rattus norvegicus; test: In vivo evaluation for 5-HTP accumulation in the limbic system in male rats (sc); format: functional; method in brief: as §1
[19] = test system: Rattus norvegicus; test: In vivo evaluation for DOPA accumulation in the corpus striatum in male rats at highest test dose of 45 uM/Kg; inactive; format: functional, organism-based; method in brief: as §1
[20] = test system: Rattus norvegicus; test: In vivo evaluation for DOPA accumulation in the limbic system in male rats at highest test dose of 45 uM/Kg; inactive; format: functional, organism-based; method in brief: as §1
[21] = Maximum concentration of the drug at 20 umol/dg administered perorally; format: ADME, organism-based; design: route oral; settings: in vivo, po; method in brief: as §3
[22] = test system: Rattus norvegicus; test: Maximal reduction in percent (Partial response) of 5-HTP accumulation rat hemispheres at highest test dose of 50 uM/Kg (sc); format: functional; method in brief: as §1
[23] = test system: Rattus norvegicus; test: Maximal reduction in percent (Partial response) of DOPA accumulation rat corpus striatum at highest test dose of 50 uM/Kg (sc); format: functional; method in brief: as §1
[24] = test system: Rattus norvegicus; test: Maximal reduction in percent (Partial response) of DOPA accumulation rat limbic system at highest test dose of 50 uM/Kg (sc); format: functional
[25] = biological target: T1, 5-hydroxytryptamine receptor 1A (Rattus norvegicus, UniProt P19327); test: In vitro binding affinity against 5-hydroxytryptamine 1A receptor using [3H]8-OH-DPAT
T1 sequence (P19327 whole entry): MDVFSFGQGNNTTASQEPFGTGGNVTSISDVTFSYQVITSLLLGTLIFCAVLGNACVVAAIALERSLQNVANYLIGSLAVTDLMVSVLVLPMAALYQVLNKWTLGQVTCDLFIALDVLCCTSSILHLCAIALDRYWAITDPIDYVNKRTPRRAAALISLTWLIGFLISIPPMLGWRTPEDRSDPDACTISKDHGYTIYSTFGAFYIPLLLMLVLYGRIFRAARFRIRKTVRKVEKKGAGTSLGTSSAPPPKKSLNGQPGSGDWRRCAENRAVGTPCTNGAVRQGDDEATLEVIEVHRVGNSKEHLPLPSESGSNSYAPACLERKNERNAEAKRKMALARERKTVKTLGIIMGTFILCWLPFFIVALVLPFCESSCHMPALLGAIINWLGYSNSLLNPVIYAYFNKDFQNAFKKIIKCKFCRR
Method in brief: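 Rat whole-brain membranes (brainstem and cerebellum removed) in 50 mM Tris pH 8.0 containing NaCl, CaCl2, MgCl2 and 10 μM pargyline, 10 mg tissue per tube. Nonspecific binding was defined with 10 μM 5-HT. IC50 was taken by semi-log linear regression and Ki by Cheng–Prusoff; triplicates.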

[26] = test system: Rattus norvegicus; test: In vivo evaluation for DOPA accumulation in the hemispheres in male rats at highest dose tested at 50 uM/Kg; inactive; format: functional, organism-based; method in brief: as §1
[27] = organism: Rattus norvegicus; test: Compound was tested for 5HT, Dopamine agonist mediated response in reserpine pretreated rats; mix DA, 5-HT syndrome; format: functional, organism-based; method in brief: as §4

`CCCN(CCC)C1CCc2cccc(O)c2C1` (racemic) [8-OH-DPAT] gave an ED50 [1] of 0.063 µmol/kg, a half-life [2] of 72 min and a Tmax at 1 µM [3] of 3 min. The ED50 [4] was “inactive”, the Cmax [5] was 344 pM ml-1 and the Reduction [6] was 35%. The ED50 [7] was 7.9 µmol/kg, the ED50 [8] was 0.052 µmol/kg and the Reduction [9] was “inactive”. For the same compound, the ED50 [10] was 7.9 µmol/kg, the Reduction [11] was 43% and the ED50 [12] was 3 µmol/kg. For the same compound, the Behavioral response [13] was “Active”, the Ki [14] was 1360 nM and the AUC [15] was 213 pM/h/g. The bioavailability [16] was 2.4%, the AUC [17] was 104 pM/h/g and the ED50 [18] was 0.052 µmol/kg. The ED50 [19] was “inactive”, the ED50 [20] was “inactive” and the Cmax [21] was 63 pM ml-1.

`CCCN(CCC)C1CCc2cc3cc[nH]c3cc2C1` (stereo not drawn) gave a Reduction [22] of 35%, a Reduction [23] of 51% and a Ki [14] of 350 nM. For the same compound, the Reduction [24] was 30%, the Ki [25] was 570 nM and the ED50 [26] was “inactive”. For the same compound, the Behavioral response [27] was “Active”.
